# In article PMC4109633 (Drug Design, Development and Therapy, 2014):
# Marks after values point to notes of the source that are not given here.
# What was measured:
# [1] = tested on: G-quadruplex DNA; conditions: cited from earlier work
# [2] = tested on: Salmonella typhimurium TA1535; test: Cytotoxicity in liquid medium; format: cell-based; conditions: mean ± SEM
# Summary of the method: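 TA1535 was grown in broth microdilution with test compound at 25, 50 or 100 µM. Viability was expressed as % of untreated control (mean ± SEM), triplicate.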
# [3] = tested on: Salmonella typhimurium TA1535; test: Antimutagenicity assay against benzo[a]pyrene with S9 mix; format: cell-based; conditions: for B[a]P mutagenicity (revertant colonies/plate; mean ± SEM): B[a]P 20 μM + S9 mix, spontaneous 105.0±13.1; for Mutant frequency (benzo[a]pyrene): mutant colonies/viable colonies
# [4] = tested on: Salmonella typhimurium TA1535; test: Ames Salmonella/microsomal mutagenicity assay; format: cell-based; conditions: presence of S9 mix, spontaneous 67.0±6.1
# [5] = tested on: Salmonella typhimurium TA1535; test: Antimutagenicity assay against sodium azide; format: cell-based; conditions: for NaN3 mutagenicity (revertant colonies/plate; mean ± SEM): NaN3 2 μg/plate, spontaneous 29.3±5.3; for Mutant frequency (sodium azide): mutant colonies/viable colonies
# Summary of the method: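 TA1535 was exposed to test compound at 10 or 20 µM with NaN₃ (2 µg/plate) in two schemes. In pre-exposure, compound and bacteria were shaken 30 min at 37°C before mutagen was added. In co-exposure, bacteria, mutagen and compound were incubated together 30 min at 37°C. Cells were then plated on minimal glucose agar, and revertants counted at 48 h, in triplicate. Mutant frequency = mutant colonies/viable colonies.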
structure (smiles),measurement,setting,value
"N=C(N)c1ccc(-c2ccc(-c3ccc(C(=N)N)o3)o2)cc1 [Compound I, 5′-(4-amidinophenyl)-2,2′-bifuran-5-carboxamidine]",Recognition of G-quadruplex DNA,[1],recognize G-quadruplex DNA
"N#Cc1ccc(-c2ccc(-c3ccco3)o2)cc1F [Compound 4b, 4-(2,2′-Bifuran-5-yl)-2-fluorobenzonitrile]",Viability at fluoroarylbichalcophene concentrations (% of control),[2]; 25 μM,88.3±7.4 % of control
same,Viability at fluoroarylbichalcophene concentrations (% of control),[2]; 50 μM,64.7±6.6 ^a % of control
same,Viability at fluoroarylbichalcophene concentrations (% of control),[2]; 100 μM,29.0±3.1 ^a % of control
same,B[a]P mutagenicity (revertant colonies/plate; mean ± SEM),"[3]; co-exposure, 10 μM",193.0±15.7 revertant colonies/plate
same,Mutant frequency (benzo[a]pyrene),"[3]; co-exposure, 10 μM",3.00
same,B[a]P mutagenicity (revertant colonies/plate; mean ± SEM),"[3]; co-exposure, 20 μM",154.7±16.5 revertant colonies/plate
same,Mutant frequency (benzo[a]pyrene),"[3]; co-exposure, 20 μM",2.41
same,B[a]P mutagenicity (revertant colonies/plate; mean ± SEM),"[3]; pre-exposure, 10 μM",239.3±10.5 revertant colonies/plate
same,Mutant frequency (benzo[a]pyrene),"[3]; pre-exposure, 10 μM",3.72
same,B[a]P mutagenicity (revertant colonies/plate; mean ± SEM),"[3]; pre-exposure, 20 μM",238.0±7.6 revertant colonies/plate
same,Mutant frequency (benzo[a]pyrene),"[3]; pre-exposure, 20 μM",3.70
same,Fluoroarylbichalcophene mutagenicity (revertant colonies/plate; mean ± SEM),[4]; 10 μM,64.3±4.0 revertant colonies/plate
same,Fluoroarylbichalcophene mutagenicity (revertant colonies/plate; mean ± SEM),[4]; 20 μM,71.3±4.0 revertant colonies/plate
same,NaN3 mutagenicity (revertant colonies/plate; mean ± SEM),"[5]; co-exposure, 10 μM",35.3±2.8 revertant colonies/plate
same,Mutant frequency (sodium azide),"[5]; co-exposure, 10 μM",0.65
same,NaN3 mutagenicity (revertant colonies/plate; mean ± SEM),"[5]; co-exposure, 20 μM",32.7±5.5 revertant colonies/plate
same,Mutant frequency (sodium azide),"[5]; co-exposure, 20 μM",0.64
same,NaN3 mutagenicity (revertant colonies/plate; mean ± SEM),"[5]; pre-exposure, 10 μM",69.7±8.0 revertant colonies/plate
same,Mutant frequency (sodium azide),"[5]; pre-exposure, 10 μM",1.28
same,NaN3 mutagenicity (revertant colonies/plate; mean ± SEM),"[5]; pre-exposure, 20 μM",48.3±5.0 revertant colonies/plate
same,Mutant frequency (sodium azide),"[5]; pre-exposure, 20 μM",0.95
